According to ChEMBL document CHEMBL1212764, “Antimicrobial resistance in Haemophilus influenzae respiratory tract isolates in Korea: results of a nationwide acute respiratory infections surveillance” (2010):
≈ marks a conversion by molar mass, not a printed value.

How the values were obtained:
Type in all cases: functional
Haemophilus influenzae [1] = assay: Antimicrobial activity against Haemophilus influenzae isolate by broth microdilution method
Summary of the method: (§1)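 Broth microdilution MIC in freshly prepared Haemophilus test medium per 2008 CLSI guidelines; H. influenzae ATCC 49247 and ATCC 49766 as control strains. Isolates from outpatient nasal aspirates (no prior antibiotics), cultured on blood agar with S. aureus streak and chocolate agar. PBP3 substitutions deduced from ftsI sequencing against the Rd strain; β-lactamase genes (TEM-1, ROB-1) detected by PCR.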

Haemophilus influenzae [2] = assay: Antimicrobial activity against Beta-lactamase-positive, ampicillin-cluvulanate-resistant Haemophilus influenzae with Asp350Asn, Met377Ile, Gly490Glu, Ala502Val, Asn526Lys substitutions in penicillin-binding protein 3 by broth microdilution method; summary of the method: as §1
Haemophilus influenzae [3] = assay: Antimicrobial activity against Beta-lactamase-negative, ampicillin-resistant Haemophilus influenzae with Asp350Asn, Met377Ile, Asn526Lys substitutions in penicillin-binding protein 3 by broth microdilution method; summary of the method: as §1
Haemophilus influenzae [4] = assay: Antimicrobial activity against Beta-lactamase-positive, ampicillin-cluvulanate-resistant Haemophilus influenzae with Ile449Val, Asn526Lys substitutions in penicillin-binding protein 3 by broth microdilution method; summary of the method: as §1
Haemophilus influenzae [5] = assay: Antimicrobial activity against Beta-lactamase-negative, ampicillin-resistant Haemophilus influenzae with penicillin-binding protein 3 by broth microdilution method; summary of the method: as §1
Haemophilus influenzae [6] = assay: Antimicrobial activity against Beta-lactamase-negative, ampicillin-resistant Haemophilus influenzae with Gly490Glu, Asn526Lys substitutions in penicillin-binding protein 3 by broth microdilution method; summary of the method: as §1
Haemophilus influenzae [7] = assay: Antimicrobial activity against Beta-lactamase-negative, ampicillin-resistant Haemophilus influenzae with Asp350Asn, Met377Ile, Gly490Glu, Asn526Lys substitutions in penicillin-binding protein 3 by broth microdilution method; summary of the method: as §1
Haemophilus influenzae [8] = assay: Antimicrobial activity against Beta-lactamase-positive, ampicillin-cluvulanate-resistant Haemophilus influenzae by broth microdilution method; summary of the method: as §1
Haemophilus influenzae [9] = assay: Antimicrobial activity against Beta-lactamase-positive, ampicillin-cluvulanate-resistant Haemophilus influenzae with Asp350Asn, Met377Ile, Ala502Val, Asn526Lys substitutions in penicillin-binding protein 3 by broth microdilution method; summary of the method: as §1
Haemophilus influenzae [10] = assay: Antimicrobial activity against Beta-lactamase-positive, ampicillin-cluvulanate-resistant Haemophilus influenzae with Asp350Asn, Met377Ile, Ser385Thr, Asn526Lys substitutions in penicillin-binding protein 3 by broth microdilution method; summary of the method: as §1
Haemophilus influenzae [11] = assay: Antimicrobial activity against Beta-lactamase-negative, ampicillin-resistant Haemophilus influenzae with Asp350Asn, Met377Ile, Ala502Val, Asn526Lys substitutions in penicillin-binding protein 3 by broth microdilution method; summary of the method: as §1
Haemophilus influenzae [12] = assay: Antimicrobial activity against Beta-lactamase-positive, ampicillin-cluvulanate-resistant Haemophilus influenzae with Ala502Val, Asn526Lys substitutions in penicillin-binding protein 3 by broth microdilution method; summary of the method: as §1
Haemophilus influenzae [13] = assay: Antimicrobial activity against Beta-lactamase-negative, ampicillin-resistant Haemophilus influenzae with Ile449Val, Ala502Thr, Asn526Lys substitutions in penicillin-binding protein 3 by broth microdilution method; summary of the method: as §1
Haemophilus influenzae [14] = assay: Antimicrobial activity against Beta-lactamase-negative, ampicillin-resistant Haemophilus influenzae with Asp350Asn, Met377Ile, Gly490Glu, Ala502Val, Asn526Lys substitutions in penicillin-binding protein 3 by broth microdilution method; summary of the method: as §1
Haemophilus influenzae [15] = assay: Antimicrobial activity against Beta-lactamase-positive, ampicillin-cluvulanate-resistant Haemophilus influenzae with Asp350Asn, Ser357Asp, Met377Ile, Ser385Thr, Arg517His substitutions in penicillin-binding protein 3 by broth microdilution method; summary of the method: as §1
Haemophilus influenzae [16] = assay: Antimicrobial activity against Beta-lactamase-negative, ampicillin-resistant Haemophilus influenzae with Ile449Val, Asn526Lys substitutions in penicillin-binding protein 3 by broth microdilution method; conditions: Haemophilus influenzae; read-out: MIC; summary of the method: as §1
Haemophilus influenzae [17] = assay: Antimicrobial activity against Beta-lactamase-negative, ampicillin-resistant Haemophilus influenzae by broth microdilution method; summary of the method: as §1
Haemophilus influenzae [18] = assay: Antimicrobial activity against beta-lactamase-negative, ampicillin-sensitive Haemophilus influenzae by broth microdilution method; summary of the method: as §1
Haemophilus influenzae [19] = assay: Antimicrobial activity against Beta-lactamase-negative, ampicillin-resistant Haemophilus influenzae with Asp350Asn, Ser357Asp, Met377Ile, Ser385Thr, Arg517His substitutions in penicillin-binding protein 3 by broth microdilution method; summary of the method: as §1
Haemophilus influenzae [20] = assay: Antimicrobial activity against Beta-lactamase-negative, ampicillin-resistant Haemophilus influenzae with Asp350Asn, Ser357Asp, Met377Ile, Ser385Thr, Ala502Thr, Asn526Lys substitutions in penicillin-binding protein 3 by broth microdilution method; summary of the method: as §1
Haemophilus influenzae [21] = assay: Antimicrobial activity against Beta-lactamase-positive, ampicillin-cluvulanate-resistant Haemophilus influenzae with Asp350Asn, Ala437Ser substitutions in penicillin-binding protein 3 by broth microdilution method; summary of the method: as §1
Haemophilus influenzae [22] = assay: Antimicrobial activity against Beta-lactamase-negative, ampicillin-resistant Haemophilus influenzae with Asp350Asn, Ser357Asp, Ser385Thr, Leu389Phe, Ala502Thr, Asn526Lys substitutions in penicillin-binding protein 3 by broth microdilution method; summary of the method: as §1
Haemophilus influenzae [23] = assay: Antimicrobial activity against Beta-lactamase-negative, ampicillin-resistant Haemophilus influenzae with Ala502Val, Asn526Lys substitutions in penicillin-binding protein 3 by broth microdilution method; summary of the method: as §1
Haemophilus influenzae [24] = assay: Antimicrobial activity against Beta-lactamase-positive, ampicillin-cluvulanate-resistant Haemophilus influenzae with Asp350Asn, Ala502Thr, Asn526Lys substitutions in penicillin-binding protein 3 by broth microdilution method; summary of the method: as §1
Haemophilus influenzae [25] = assay: Antimicrobial activity against Beta-lactamase-negative, ampicillin-resistant Haemophilus influenzae with Ser311Pro, Ala502Thr, Asn526Lys substitutions in penicillin-binding protein 3 by broth microdilution method; summary of the method: as §1
Haemophilus influenzae [26] = assay: Antimicrobial activity against Beta-lactamase-negative, ampicillin-resistant Haemophilus influenzae with Asp350Asn, Ser357Asp, Met377Ile, Ser385Thr, Leu389Phe, substitutions in penicillin-binding protein 3 by broth microdilution method; summary of the method: as §1
Haemophilus influenzae [27] = assay: Antimicrobial activity against Beta-lactamase-positive, ampicillin-resistant Haemophilus influenzae by broth microdilution method; summary of the method: as §1
Haemophilus influenzae [28] = assay: Antimicrobial activity against Beta-lactamase-positive, ampicillin-cluvulanate-resistant Haemophilus influenzae with Asp350Asn, Ser357Asp, Ala437Ser, Ala502Thr, Asn526Lys substitutions in penicillin-binding protein 3 by broth microdilution method; summary of the method: as §1
Haemophilus influenzae [29] = assay: Antimicrobial activity against Beta-lactamase-positive, ampicillin-cluvulanate-resistant Haemophilus influenzae with Asp350Asn, Met377Ile, Asn526Lys substitutions in penicillin-binding protein 3 by broth microdilution method; summary of the method: as §1
Haemophilus influenzae [30] = assay: Antimicrobial activity against Beta-lactamase-positive, ampicillin-cluvulanate-resistant Haemophilus influenzae with Ala368Thr, Ala502Thr, Asn526Lys substitutions in penicillin-binding protein 3 by broth microdilution method; summary of the method: as §1

| SMILES | MIC50 (Haemophilus influenzae [1]) | MIC90 (Haemophilus influenzae [1]) | MIC (Haemophilus influenzae [2]) | MIC (Haemophilus influenzae [3]) | MIC (Haemophilus influenzae [4]) | MIC (Haemophilus influenzae [5]) | MIC (Haemophilus influenzae [6]) | MIC (Haemophilus influenzae [7]) | MIC50 (Haemophilus influenzae [8]) | MIC90 (Haemophilus influenzae [8]) | MIC (Haemophilus influenzae [9]) | MIC (Haemophilus influenzae [10]) | MIC (Haemophilus influenzae [11]) | MIC (Haemophilus influenzae [12]) | MIC (Haemophilus influenzae [13]) | MIC (Haemophilus influenzae [14]) | MIC (Haemophilus influenzae [15]) | MIC (Haemophilus influenzae [16]) | MIC50 (Haemophilus influenzae [17]) | MIC90 (Haemophilus influenzae [17]) | also measured |
| --- | --- | --- | --- | --- | --- | --- | --- | --- | --- | --- | --- | --- | --- | --- | --- | --- | --- | --- | --- | --- | --- |
| CO/N=C(\C(=O)N[C@@H]1C(=O)N2C(C(=O)O)=C(COC(N)=O)CS[C@H]12)c1ccco1 [CEFUROXIME] | 2 µg/mL (≈ 4.71 µM) | 8 µg/mL (≈ 18.9 µM) | 11.4 µg/mL (≈ 26.9 µM) | 9.3 µg/mL (≈ 21.9 µM) | 4 µg/mL (≈ 9.43 µM) | 2 µg/mL (≈ 4.71 µM) | 9.3 µg/mL (≈ 21.9 µM) | 9.3 µg/mL (≈ 21.9 µM) | 8 µg/mL (≈ 18.9 µM) | 32 µg/mL (≈ 75.4 µM) | 11.4 µg/mL (≈ 26.9 µM) | 2 µg/mL (≈ 4.71 µM) | 6 µg/mL (≈ 14.1 µM) | 11.4 µg/mL (≈ 26.9 µM) | 11.4 µg/mL (≈ 26.9 µM) | 6 µg/mL (≈ 14.1 µM) | 32 µg/mL (≈ 75.4 µM) | 8 µg/mL (≈ 18.9 µM) | 8 µg/mL (≈ 18.9 µM) | 16 µg/mL (≈ 37.7 µM) | MIC50 (Haemophilus influenzae [18]): 2 µg/mL (≈ 4.71 µM); MIC90 (Haemophilus influenzae [18]): 8 µg/mL (≈ 18.9 µM); MIC (Haemophilus influenzae [19]): 13.3 µg/mL (≈ 31.3 µM); MIC (Haemophilus influenzae [20]): 11.4 µg/mL (≈ 26.9 µM); MIC (Haemophilus influenzae [21]): 4 µg/mL (≈ 9.43 µM); MIC (Haemophilus influenzae [22]): 11.4 µg/mL (≈ 26.9 µM); MIC (Haemophilus influenzae [23]): 6 µg/mL (≈ 14.1 µM); MIC (Haemophilus influenzae [24]): 6.5 µg/mL (≈ 15.3 µM); MIC (Haemophilus influenzae [25]): 11.4 µg/mL (≈ 26.9 µM); MIC (Haemophilus influenzae [26]): 13.3 µg/mL (≈ 31.3 µM); MIC50 (Haemophilus influenzae [27]): 2 µg/mL (≈ 4.71 µM); MIC90 (Haemophilus influenzae [27]): 8 µg/mL (≈ 18.9 µM); MIC (Haemophilus influenzae [28]): 6.5 µg/mL (≈ 15.3 µM); MIC (Haemophilus influenzae [29]): 2 µg/mL (≈ 4.71 µM); MIC (Haemophilus influenzae [30]): 6.5 µg/mL (≈ 15.3 µM) |
| CO/N=C(\C(=O)N[C@@H]1C(=O)N2C(C(=O)O)=C(COC(C)=O)CS[C@H]12)c1csc(N)n1 [CEFOTAXIME] | 0.063 µg/mL (≈ 0.138 µM) | 0.125 µg/mL (≈ 0.274 µM) | 0.188 µg/mL (≈ 0.413 µM) | 0.063 µg/mL (≈ 0.138 µM) | 0.094 µg/mL (≈ 0.206 µM) | 0.063 µg/mL (≈ 0.138 µM) | 0.063 µg/mL (≈ 0.138 µM) | 0.063 µg/mL (≈ 0.138 µM) | 0.063 µg/mL (≈ 0.138 µM) | 1 µg/mL (≈ 2.2 µM) | 0.188 µg/mL (≈ 0.413 µM) | 0.532 µg/mL (≈ 1.17 µM) | 0.069 µg/mL (≈ 0.151 µM) | 0.188 µg/mL (≈ 0.413 µM) | 0.194 µg/mL (≈ 0.426 µM) | 0.069 µg/mL (≈ 0.151 µM) | 0.188 µg/mL (≈ 0.413 µM) | 0.708 µg/mL (≈ 1.55 µM) | 0.063 µg/mL (≈ 0.138 µM) | 1 µg/mL (≈ 2.2 µM) | MIC50 (Haemophilus influenzae [18]): 0.063 µg/mL (≈ 0.138 µM); MIC90 (Haemophilus influenzae [18]): 0.25 µg/mL (≈ 0.549 µM); MIC (Haemophilus influenzae [19]): 0.25 µg/mL (≈ 0.549 µM); MIC (Haemophilus influenzae [20]): 0.194 µg/mL (≈ 0.426 µM); MIC (Haemophilus influenzae [21]): 0.125 µg/mL (≈ 0.274 µM); MIC (Haemophilus influenzae [22]): 0.194 µg/mL (≈ 0.426 µM); MIC (Haemophilus influenzae [23]): 0.069 µg/mL (≈ 0.151 µM); MIC (Haemophilus influenzae [24]): 0.079 µg/mL (≈ 0.173 µM); MIC (Haemophilus influenzae [25]): 0.194 µg/mL (≈ 0.426 µM); MIC (Haemophilus influenzae [26]): 1.7 µg/mL (≈ 3.73 µM); MIC50 (Haemophilus influenzae [27]): 0.063 µg/mL (≈ 0.138 µM); MIC90 (Haemophilus influenzae [27]): 0.125 µg/mL (≈ 0.274 µM); MIC (Haemophilus influenzae [28]): 0.079 µg/mL (≈ 0.173 µM); MIC (Haemophilus influenzae [29]): 0.532 µg/mL (≈ 1.17 µM); MIC (Haemophilus influenzae [30]): 0.079 µg/mL (≈ 0.173 µM) |
